Results published in ChEMBL document CHEMBL1921783, “Hypoxia activated prodrugs of a 9-aza-anthrapyrazole derivative that has promising anticancer activity” (J Med Chem, 2011).
Counter-ions that a name gives are not always drawn. Active and inactive are the calls of the source. No cut-off for these calls is given here.

What was measured:
Nucleic Acid [1] = experiment: Displacement of ethidium bromide from DNA by fluorometric analysis; type: nucleic-acid assay
Procedure, shortened: (§1)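 Fluorescence read-out of ethidium bromide displacement from DNA; IC50 is concentration reducing ethidium bromide binding by 50%; tested up to 50 μM.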

[2] = molecular target: DNA topoisomerase 2-alpha (Homo sapiens) (UniProt P11388); experiment: Inhibition of DNA topoisomerase 2-mediated DNA fragmentation at 10 uM by gel electrophoresis analysis
DNA topoisomerase 2-alpha (Homo sapiens), sequence (P11388 whole entry, the tested form may be a part): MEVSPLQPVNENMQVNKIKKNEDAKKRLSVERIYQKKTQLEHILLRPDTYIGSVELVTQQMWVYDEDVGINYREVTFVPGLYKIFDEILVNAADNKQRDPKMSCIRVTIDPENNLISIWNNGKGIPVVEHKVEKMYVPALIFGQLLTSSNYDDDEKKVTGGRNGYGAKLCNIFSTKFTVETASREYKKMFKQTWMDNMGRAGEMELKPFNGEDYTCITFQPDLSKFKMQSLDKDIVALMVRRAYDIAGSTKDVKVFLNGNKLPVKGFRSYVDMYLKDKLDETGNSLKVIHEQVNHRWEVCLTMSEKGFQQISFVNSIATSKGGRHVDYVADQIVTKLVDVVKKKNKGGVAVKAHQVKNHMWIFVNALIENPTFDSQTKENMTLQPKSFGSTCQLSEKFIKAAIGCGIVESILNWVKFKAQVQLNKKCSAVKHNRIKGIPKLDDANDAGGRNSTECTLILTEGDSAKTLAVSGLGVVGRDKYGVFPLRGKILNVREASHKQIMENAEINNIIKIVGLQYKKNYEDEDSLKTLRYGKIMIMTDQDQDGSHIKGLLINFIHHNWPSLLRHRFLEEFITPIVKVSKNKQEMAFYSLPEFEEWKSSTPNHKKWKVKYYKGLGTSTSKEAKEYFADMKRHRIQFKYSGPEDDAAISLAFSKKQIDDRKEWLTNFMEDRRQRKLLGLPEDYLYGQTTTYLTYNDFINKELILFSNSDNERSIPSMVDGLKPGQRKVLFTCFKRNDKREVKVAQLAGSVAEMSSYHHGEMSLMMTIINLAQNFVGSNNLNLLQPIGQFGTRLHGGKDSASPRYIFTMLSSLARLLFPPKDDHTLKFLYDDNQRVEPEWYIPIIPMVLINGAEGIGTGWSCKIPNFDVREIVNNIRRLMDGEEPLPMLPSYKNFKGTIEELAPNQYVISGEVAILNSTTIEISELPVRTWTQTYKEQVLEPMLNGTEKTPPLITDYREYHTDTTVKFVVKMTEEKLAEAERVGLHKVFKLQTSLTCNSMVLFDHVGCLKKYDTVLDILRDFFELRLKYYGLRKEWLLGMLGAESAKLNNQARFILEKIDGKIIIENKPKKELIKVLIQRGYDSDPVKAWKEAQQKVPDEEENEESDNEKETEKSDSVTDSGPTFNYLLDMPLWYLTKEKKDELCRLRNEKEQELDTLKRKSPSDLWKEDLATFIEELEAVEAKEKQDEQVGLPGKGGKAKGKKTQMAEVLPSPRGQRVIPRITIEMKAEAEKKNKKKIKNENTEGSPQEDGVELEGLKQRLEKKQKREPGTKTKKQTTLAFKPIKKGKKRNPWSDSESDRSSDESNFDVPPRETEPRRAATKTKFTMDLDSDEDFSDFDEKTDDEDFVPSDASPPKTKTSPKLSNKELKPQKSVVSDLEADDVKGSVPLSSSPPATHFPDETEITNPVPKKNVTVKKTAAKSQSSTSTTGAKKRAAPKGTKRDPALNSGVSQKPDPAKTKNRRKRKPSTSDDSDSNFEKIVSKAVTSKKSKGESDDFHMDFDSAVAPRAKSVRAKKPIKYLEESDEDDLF
Procedure, shortened: (§2)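 Topo II incubated with DNA and compound; products resolved by gel electrophoresis, with intact DNA as a single band and Topo II fragmentation giving multiple bands.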

[3] = molecular target: DNA topoisomerase 2-alpha (Homo sapiens) (UniProt P11388); experiment: Inhibition of DNA topoisomerase 2-mediated DNA fragmentation at 10 uM pretreated with 1% O2 for 2 hrs measured by gel electrophoresis analysis
Procedure, shortened: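 Before the Topo II assay, compound incubated with rat liver S-9 fraction in 1% O2 or normal air for 2 h at 37 °C. Proteins were precipitated with ethanol and the sample centrifuged; the supernatant was then tested for inhibition of Topo II DNA fragmentation by gel electrophoresis.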

MCF7 [4] = experiment: Cytotoxicity against doxorubicin-sensitive human MCF7 cells under hypoxic condition assessed as growth inhibition after 74 hrs by sulforhodamine B assay; type: functional, cell-based; conditions: MCF7, 74 h
Procedure, shortened: (§3)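 Cells grown in 96-well plates for 74 h across a range of test concentrations; growth measured by sulforhodamine B staining and IC50 taken as 50% inhibition of growth. Hypoxic arm held in an anaerobic chamber flushed with 95% N2/5% CO2; oxic arm in oxygen-rich conditions.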

MCF7 [5] = experiment: Cytotoxicity against doxorubicin-sensitive human MCF7 cells under oxic condition assessed as growth inhibition after 74 hrs by sulforhodamine B assay; type: functional, cell-based; conditions: MCF7, 74 h; procedure, shortened: as §3
MCF7 [6] = experiment: Cytotoxicity against doxorubicin-resistant human MCF7 cells under oxic condition assessed as growth inhibition after 74 hrs by sulforhodamine B assay; type: functional, cell-based; conditions: MCF7, 74 h; procedure, shortened: as §3
LoVo [7] = experiment: Cytotoxicity against human LoVo cells under hypoxic condition assessed as growth inhibition after 74 hrs by sulforhodamine B assay; type: functional, cell-based; procedure, shortened: as §3
MCF7 [8] = experiment: Cytotoxicity against doxorubicin-resistant human MCF7 cells under hypoxic condition assessed as growth inhibition after 74 hrs by sulforhodamine B assay; type: functional, cell-based; conditions: MCF7, 74 h; procedure, shortened: as §3
LoVo [9] = experiment: Cytotoxicity against human LoVo cells under oxic condition assessed as growth inhibition after 74 hrs by sulforhodamine B assay; type: functional, cell-based; procedure, shortened: as §3
Nucleic Acid [10] = experiment: Binding affinity to DNA assessed as increase in hypochromicity by UV-spectroscopic analysis without compound pretreatment with CYP450; type: nucleic-acid assay
Procedure, shortened: (§4)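 UV absorbance scans of compound recorded with sequentially increasing DNA concentrations; binding judged from hypochromicity and bathochromic shift. CYP450 pretreatment where applicable: incubation with rat liver S-9 fraction in 1% O2, 2 h, 37 °C, proteins precipitated with ethanol, supernatant after centrifugation used.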

[11] = molecular target: DNA topoisomerase 2-alpha (Homo sapiens) (UniProt P11388); experiment: Inhibition of DNA topoisomerase 2-mediated DNA fragmentation at 50 uM by gel electrophoresis analysis; procedure, shortened: as §2
Nucleic Acid [12] = experiment: Displacement of ethidium bromide from DNA at 50 uM by fluorometric analysis; type: nucleic-acid assay; procedure, shortened: as §1
Nucleic Acid [13] = experiment: Binding affinity to DNA assessed as increase in hypochromicity by UV-spectroscopic analysis with compound pretreatment with CYP450; type: nucleic-acid assay; procedure, shortened: as §4
Nucleic Acid [14] = experiment: Binding affinity to DNA assessed as bathochromic shift by UV-spectroscopic analysis with compound pretreatment with CYP450; type: nucleic-acid assay; procedure, shortened: as §4

Structure (SMILES) | IC50 (Nucleic Acid [1]) | inhibition [2] | inhibition [3] | IC50 (MCF7 [4]) | IC50 (MCF7 [5]) | IC50 (MCF7 [6]) | IC50 (LoVo [7]) | IC50 (MCF7 [8]) | IC50 (LoVo [9]) | Activity (Nucleic Acid [10]) | inhibition [11] | Activity (Nucleic Acid [12]) | Activity (Nucleic Acid [13]) | Activity (Nucleic Acid [14])
CN(C)CCNc1ccc2c3c(nn2CCN(C)C)-c2cnccc2C(=O)c13 | 6800 nM | Active | Active | 4000 nM | 900 nM | 1000 nM | 3300 nM | 1200 nM | 1300 nM | – | – | – | – | –
O=C1c2c(O)ccc(O)c2C(=O)c2c(NCCNCCO)ccc(NCCNCCO)c21 [MITOXANTRONE HYDROCHLORIDE] | 4500 nM | – | – | 1000 nM | 100 nM | 4700 nM | 900 nM | > 10000 nM | 100 nM | – | – | – | – | –
C[N+](C)([O-])CCNc1ccc2c3c(nn2CC[N+](C)(C)[O-])-c2cnccc2C(=O)c13 | – | – | Active | 5000 nM | > 25000 nM | > 25000 nM | 1500 nM | 1300 nM | > 25000 nM | inactive | inactive | inactive | Active | Active
